Data reported in publication PMC4927891 (Journal of Alzheimer's Disease, 2015).
Peptide text beside a SMILES is read from it.

How the values were obtained:
Assay type in all cases: biochemical
CDK5/p25 = CDK5/p25 (Homo sapiens, UniProt Q00535); assay: Radiometric protein kinase assay, CDK5/p25 phosphotransferase activity; conditions: for % Activity Change 1 μM: peptide 1 μM, negative = inhibition; for % Activity Change 1 μM / % Activity Change 10 μM / % Activity Change 50 μM / % Activity Change 100 μM / % Activity Change 250 μM / % Activity Change 500 μM: vs control without inhibitor, duplicate; for % Activity Change 10 μM: peptide 10 μM; for % Activity Change 50 μM: peptide 50 μM; for % Activity Change 500 μM: peptide 500 μM
How it was run: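 GST-tagged CDK5/p25 co-expressed in Sf9 cells via baculovirus, 15 nM final, with calf thymus histone H1 (1 mg/ml final) in MOPS pH 7.2 buffer with MgCl2, EGTA, EDTA, DTT. Reaction started with [γ-33P]ATP (250 μM stock, 0.8 μCi) and run 20 min at 30°C. Products were spotted on P81 paper, washed in 1% phosphoric acid and scintillation-counted. No-substrate blank was subtracted. Peptide tested 1–500 μM against 10% DMSO control, two experiments in duplicate.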

CDK5/p35 = CDK5/p35 (Homo sapiens, UniProt Q00535); assay: Radiometric protein kinase assay, CDK5/p35 phosphotransferase activity; conditions: for % Activity Change 1 μM: peptide 1 μM; for % Activity Change 1 μM / % Activity Change 10 μM / % Activity Change 50 μM / % Activity Change 100 μM / % Activity Change 250 μM / % Activity Change 500 μM: duplicate; for % Activity Change 10 μM: peptide 10 μM; for % Activity Change 50 μM: peptide 50 μM; for % Activity Change 500 μM: peptide 500 μM
ERK1 = ERK1 (Homo sapiens, UniProt P27361); assay: Radiometric protein kinase assay, ERK1 phosphotransferase activity; conditions: for % Activity Change 1 μM: peptide 1 μM; for % Activity Change 10 μM: peptide 10 μM; for % Activity Change 50 μM: peptide 50 μM; for ERK1 activity inhibited by % compared to control / % Activity Change 500 μM: peptide 500 μM
How it was run: (§1)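 Reaction is started with [γ-33P]ATP (250 μM stock, 0.8 μCi), with peptide at six levels (1–500 μM) or 10% DMSO. Run 30°C, 20 min, then spot onto P81 paper, wash in 1% phosphoric acid and scintillation count. Substrate-free blank is subtracted. Duplicates, repeated twice.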

GSK3β = GSK3β (Homo sapiens, UniProt P49841); assay: Radiometric protein kinase assay, GSK3β phosphotransferase activity; conditions: for % Activity Change 1 μM: peptide 1 μM, positive = activation; for % Activity Change 10 μM: peptide 10 μM; for % Activity Change 50 μM: peptide 50 μM; for GSK3β phosphotransferase activity activated by % compared to control / % Activity Change 500 μM: peptide 500 μM
How it was run: as §1

Chain of GSK3β (P49841 whole entry, species assumed): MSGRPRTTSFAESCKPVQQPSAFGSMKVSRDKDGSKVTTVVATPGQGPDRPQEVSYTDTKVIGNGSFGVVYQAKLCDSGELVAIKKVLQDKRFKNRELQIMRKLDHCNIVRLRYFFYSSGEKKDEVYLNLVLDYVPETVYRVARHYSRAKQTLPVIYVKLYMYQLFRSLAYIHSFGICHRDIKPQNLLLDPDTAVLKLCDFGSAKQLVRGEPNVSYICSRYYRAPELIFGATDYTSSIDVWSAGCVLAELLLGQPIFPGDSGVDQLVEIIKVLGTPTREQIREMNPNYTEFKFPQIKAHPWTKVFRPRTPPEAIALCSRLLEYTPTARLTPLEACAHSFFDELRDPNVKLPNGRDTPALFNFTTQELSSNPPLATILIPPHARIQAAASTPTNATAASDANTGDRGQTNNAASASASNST
Chain of CDK5/p35 (Q00535 whole entry): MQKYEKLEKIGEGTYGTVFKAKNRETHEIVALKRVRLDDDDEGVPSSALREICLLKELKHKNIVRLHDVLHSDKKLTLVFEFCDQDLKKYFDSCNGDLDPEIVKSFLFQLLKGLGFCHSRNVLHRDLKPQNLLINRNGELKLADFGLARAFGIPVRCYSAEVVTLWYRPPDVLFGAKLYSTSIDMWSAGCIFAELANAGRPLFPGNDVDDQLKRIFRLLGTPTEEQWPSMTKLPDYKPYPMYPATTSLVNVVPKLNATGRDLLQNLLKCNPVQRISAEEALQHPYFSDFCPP
Chain of CDK5/p25 (Q00535 whole entry): as above
Chain of ERK1 (P27361 whole entry, species assumed): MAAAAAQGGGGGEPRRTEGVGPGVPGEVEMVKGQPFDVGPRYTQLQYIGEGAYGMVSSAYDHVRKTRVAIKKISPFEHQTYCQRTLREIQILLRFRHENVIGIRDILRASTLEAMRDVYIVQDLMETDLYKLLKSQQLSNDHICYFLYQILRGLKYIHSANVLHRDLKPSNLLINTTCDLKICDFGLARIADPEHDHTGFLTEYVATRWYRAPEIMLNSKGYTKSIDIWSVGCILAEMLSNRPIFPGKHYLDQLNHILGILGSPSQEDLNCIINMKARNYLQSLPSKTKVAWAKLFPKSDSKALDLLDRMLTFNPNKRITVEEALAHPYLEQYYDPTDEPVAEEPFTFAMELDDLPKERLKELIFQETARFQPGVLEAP

Compound | IC50 (CDK5/p25) [µM] | % Activity Change 1 μM (CDK5/p25) [%] | % Activity Change 10 μM (CDK5/p25) | % Activity Change 50 μM (CDK5/p25) | % Activity Change 100 μM (CDK5/p25; peptide 100 μM) | % Activity Change 250 μM (CDK5/p25; peptide 250 μM) | % Activity Change 500 μM (CDK5/p25) | IC50 (CDK5/p35) [µM] | % Activity Change 1 μM (CDK5/p35) | % Activity Change 10 μM (CDK5/p35) | % Activity Change 50 μM (CDK5/p35) | % Activity Change 100 μM (CDK5/p35; peptide 100 μM) | % Activity Change 250 μM (CDK5/p35; peptide 250 μM) | % Activity Change 500 μM (CDK5/p35) | % Activity Change 1 μM (ERK1; duplicate) [%] | % Activity Change 10 μM (ERK1; duplicate) [%] | % Activity Change 50 μM (ERK1; duplicate) | ERK1 activity inhibited by % compared to control (ERK1) [%] | % Activity Change 500 μM (ERK1; duplicate) | % Activity Change 1 μM (GSK3β; duplicate) | further results
CC[C@H](C)[C@H](NC(=O)[C@H](CCC(N)=O)NC(=O)[C@@H](NC(=O)[C@H](CCSC)NC(=O)[C@H](CCCCN)NC(=O)[C@H](CO)NC(=O)[C@@H](NC(=O)[C@H](CCSC)NC(=O)[C@H](CC(C)C)NC(=O)[C@H](CC(N)=O)NC(=O)[C@@H](NC(=O)[C@@H](NC(=O)[C@H](CO)NC(=O)[C@H](CC(C)C)NC(=O)[C@H](C)NC(=O)[C@H](CCCNC(=N)N)NC(=O)[C@H](CCC(=O)O)NC(=O)[C@H](Cc1ccc(O)cc1)NC(=O)[C@H](Cc1ccccc1)NC(=O)[C@H](C)NC(=O)[C@H](CC(N)=O)NC(=O)[C@@H](N)CCCCN)[C@@H](C)CC)[C@@H](C)CC)[C@@H](C)O)C(C)C)C(=O)N[C@@H](CC(N)=O)C(=O)N[C@H](C(=O)O)C(C)C [p5-MT] (H-KNAFYERALSIINLMTSKMVQINV-OH) | 119 | 2 | –8% | –22% | –46% | –73% | –85% | 83 | –3% | –14% | –35% | –57% | –73% | –84% | 1 | 0 | –2% | 54 | –54% | –1% | CDK5/p25 phosphotransferase activity inhibited by % compared to control (CDK5/p25; peptide 100 μM): 46%; CDK5/p35 phosphotransferase activity inhibited by % compared to control (CDK5/p35; peptide 100 μM): 57%; IC50 (ERK1): 425 µM; % Activity Change 250 μM (ERK1; peptide 250 μM, duplicate): –35%; % Activity Change 10 μM (GSK3β; duplicate): 3%; % Activity Change 50 μM (GSK3β; duplicate): 6%; GSK3β phosphotransferase activity activated by % compared to control (GSK3β): 40%; % Activity Change 500 μM (GSK3β; duplicate): 40%
CC[C@H](C)[C@H](NC(=O)[C@H](CCC(N)=O)NC(=O)[C@H](CC(C)C)NC(=O)[C@H](CCSC)NC(=O)[C@H](CCCCN)NC(=O)[C@H](CO)NC(=O)[C@H](CO)NC(=O)[C@H](CCSC)NC(=O)[C@H](CC(C)C)NC(=O)[C@H](CC(N)=O)NC(=O)[C@@H](NC(=O)[C@@H](NC(=O)[C@H](CO)NC(=O)[C@H](CC(C)C)NC(=O)[C@H](CS)NC(=O)[C@H](CCCNC(=N)N)NC(=O)[C@H](CC(=O)O)NC(=O)[C@H](Cc1c[nH]c2ccccc12)NC(=O)[C@H](Cc1ccccc1)NC(=O)[C@H](C)NC(=O)[C@H](CCC(=O)O)NC(=O)[C@@H](N)CCCCN)C(C)C)[C@@H](C)CC)C(=O)N[C@@H](CC(N)=O)C(=O)N[C@@H](C)C(=O)O [p5-WT] (H-KEAFWDRCLSVINLMSSKMLQINA-OH) | 169 | 0 | –13% | –20% | –41% | –59% | –72% | 217 | 2% | –2% | –10% | –29% | –53% | –76% | 0 | 0 | –3% | 25 | –25% | –3% | % CFC (percent change from control) (CDK5/p25; 79-peptide scan, relative to p5-WT peptide (#1), negative = greater inhibition): 0%; CDK5/p25 phosphotransferase activity inhibited by % compared to control (CDK5/p25; peptide 250 μM): 59%; CDK5/p35 activity inhibited by % compared to control (CDK5/p35; peptide 250 μM): 53%; % Activity Change 100 μM (ERK1; peptide 100 μM, duplicate): –6%; % Activity Change 10 μM (GSK3β; duplicate): –1%; % Activity Change 50 μM (GSK3β; duplicate): 0%; % Activity Change 100 μM (GSK3β; peptide 100 μM, duplicate): 8%; GSK3β phosphotransferase activity activated by % compared to control (GSK3β): 24%; % Activity Change 500 μM (GSK3β; duplicate): 24%
